MT1-MMP act inh: MT1-MMP (human) activation inhibition; HT1080 RFP-PRO-GFP cells, GFP/RFP ratio fluorescence, overnight; percent of plate control window, DMSO zero; GFP/RFP ratio change, % at 20 µM; actives 0.061% (n = 360,000); AID 651647;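 active = GFP/RFP ratio change of at least 30% with cell ATP level not reduced by more than half and red fluorescence within 50% of control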
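Test system: HT1080 RFP-PRO-GFP cells; Benchmarks: DMSO and RFP-L50D-GFP cell wells; Timing: cells overnight before dosing, compound overnight, 37 °C, 5% CO2; Compound: one 20 µM compound dose with 1% DMSO; Read-out: GFP/RFP fluorescence ratio.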
DNMT1 block: DNMT1 (human) enzyme inhibition | AID 588458 | inhibition (reported as % activation of signal), % at 10 µM | actives 0.83% (n = 360,000) | DNMT1 molecular beacon, Hinp1I cleavage, fluorescence | P26358
CSN inh: inhibitors of human CSN-mediated cullin deneddylation; Purified CSN, SCF-Nedd8-OG deneddylation, fluorescence polarization; inhibition, % at 12.5 µM; actives 0.38% (n = 360,000); AID 651999;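 active = pattern-corrected inhibition above about 35%, with an unprinted fluorescence ratio check between 0.5 and 1.5, limit read from the data, passing the limit was not always enough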
Target sequence (Q92905 whole entry, looked up, one chain of several): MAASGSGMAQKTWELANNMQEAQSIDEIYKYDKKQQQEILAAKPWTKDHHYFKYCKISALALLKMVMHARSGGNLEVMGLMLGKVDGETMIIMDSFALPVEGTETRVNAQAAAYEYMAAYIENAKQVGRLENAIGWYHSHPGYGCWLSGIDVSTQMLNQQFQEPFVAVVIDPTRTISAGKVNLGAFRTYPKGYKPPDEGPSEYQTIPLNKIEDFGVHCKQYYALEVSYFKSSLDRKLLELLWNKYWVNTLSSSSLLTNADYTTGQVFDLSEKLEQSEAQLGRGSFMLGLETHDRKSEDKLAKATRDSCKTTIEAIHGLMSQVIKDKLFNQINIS
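Assay system: purified human Csn5 enzyme expressed in HEK293T cells; measure: % inhibition; also added: SCFSkp2-Nedd8OG substrate at 10 nM final; technique: fluorescence polarization; times: reaction 90 min, room temperature; medium: Tris buffer pH 7.5, NaCl, DTT, Tween-20, trehalose, ovalbumin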
SKN-1 block: C. elegans SKN-1 inhibition | C. elegans VP596 Pgst-4::GFP/RFP ratio, acrylamide-induced, 24 h | inhibition, % at 21.8 µM | actives 0.49% (n = 360,000);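 active = interference check ratio from 0.5 to 1.5 plus GFP to RFP signal ratio inhibition reaching or exceeding a fixed threshold, cut at about 30% in these data, passing the limit was not always enough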
Rpn11 block: inhibitors of human proteasome Rpn11. human 26S proteasome, Ub4-pepOG fluorescence polarization; 20S core pre-blocked with epoxomicin. inhibition, % at 20 µM. actives 0.59% (n = 360,000);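 active = inhibition at 20 µM, scaled to each plate's controls, above about 33%, limit read from the data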
Target sequence (O00487 whole entry, looked up): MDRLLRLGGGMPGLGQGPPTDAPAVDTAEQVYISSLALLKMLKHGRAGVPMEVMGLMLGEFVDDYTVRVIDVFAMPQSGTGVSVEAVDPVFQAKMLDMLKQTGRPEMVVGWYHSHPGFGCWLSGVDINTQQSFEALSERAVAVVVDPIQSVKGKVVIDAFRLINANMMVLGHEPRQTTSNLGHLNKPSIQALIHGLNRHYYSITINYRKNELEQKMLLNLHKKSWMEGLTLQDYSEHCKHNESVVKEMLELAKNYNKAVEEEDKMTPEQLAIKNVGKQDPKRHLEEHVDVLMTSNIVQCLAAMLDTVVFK
SUMO1-SIM PPI: modulators of human SUMO1-mediated protein-protein interactions. SUMO1 binding to a labelled peptide, TR-FRET, 1 h. inhibition, % at 20 µM. AID 602429. actives 0.33% (n = 360,000); in the data active = inhibition above about 37%
CSN deneddyl val: Csn5 (human) deneddylation inhibition, single-concentration validation. shares compounds with CSN inh. Csn5 deneddylation of SCF-Nedd8OG, fluorescence polarization, 90 min. inhibition, % at 16.6 µM. actives 62% (n = 540)
MMP2 cntr CSN: counter-screen for CSN deneddylation inhibitors: human MMP-2 inhibition; shares compounds with CSN inh; actives 33% (n = 540); inhibition, % at 16.6 µM; recombinant MMP-2, FRET substrate fluorescence, 60 min;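 active = corrected plate-normalized z-score of 5 or more, or -5 or less, or inhibition of 15% or more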
Thrombin cntr: thrombin (bovine) inhibition, counter-screen for CSN hits. inhibition, % at 16.6 µM. bovine thrombin cleavage of Ub4-pepOG, fluorescence polarization. AID 720656. shares compounds with CSN inh. actives 49% (n = 540);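 active = inhibition at or above a set limit, with a fluorescence interference ratio between 0.5 and a set maximum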
Hits are given with their value. In the library only some 2.3% were active in any assay of this set; here they are far more common. Rule as the data show it, unless noted: active = inhibition above about 50%; inactive = the rest.

For CCOC(=O)c1sc2nc3c(SCC(=O)O)cc(C(=O)c4cc(F)ccc4O)cn3c(=O)c2c1C the results were MT1-MMP act inh inactive, DNMT1 block inactive, CSN inh 76, SKN-1 block inactive, Rpn11 block 58, SUMO1-SIM PPI inactive, CSN deneddyl val inactive, MMP2 cntr CSN 34 and Thrombin cntr inactive.
CC(C)CC(=NNC(=O)c1ccncc1)c1cc(Cl)ccc1O was read as MT1-MMP act inh inactive, DNMT1 block inactive, CSN inh 63, SKN-1 block inactive, SUMO1-SIM PPI inactive, CSN deneddyl val 71, MMP2 cntr CSN -51 and Thrombin cntr 46.
For O=C(O)c1cccc(-c2ccc(/C=c3/sc4nc5ccccc5n4c3=O)o2)c1 the results were MT1-MMP act inh inactive, DNMT1 block 87, CSN inh 129, SKN-1 block inactive, SUMO1-SIM PPI 103, CSN deneddyl val inactive, MMP2 cntr CSN 19 and Thrombin cntr 78.
Screening CCN(CC)c1ccc(/C=C2\SC(N)=NC2=O)cc1 returned MT1-MMP act inh inactive, DNMT1 block inactive, CSN inh 68, SKN-1 block inactive, SUMO1-SIM PPI inactive, CSN deneddyl val 131, MMP2 cntr CSN -33 and Thrombin cntr 78.
Screening Cc1ccc2oc(-c3cccc(NC(=O)Cc4cccs4)c3)nc2c1 returned MT1-MMP act inh inactive, DNMT1 block inactive, CSN inh inactive, SKN-1 block inactive, Rpn11 block inactive and SUMO1-SIM PPI inactive.
Screening O=C(Nc1c(-c2ccc(Cl)cc2)[nH][nH]c1=O)c1ccc(Br)cc1 returned MT1-MMP act inh inactive, DNMT1 block inactive, CSN inh inactive, SKN-1 block inactive, Rpn11 block inactive and SUMO1-SIM PPI inactive.
For CCOC(=O)/C(=C/c1ccc(N2CCC(c3ccccc3)=N2)cc1)C(C)=O the results were MT1-MMP act inh inactive, DNMT1 block inactive, CSN inh 40, SKN-1 block inactive, SUMO1-SIM PPI inactive, CSN deneddyl val 189, MMP2 cntr CSN -71 and Thrombin cntr inactive.
CC(O)CN(CC(C)O)c1ccc2c(c1)Cc1cc([N+](=O)[O-])ccc1-2 (stereo not drawn) was read as MT1-MMP act inh inactive, DNMT1 block inactive, CSN inh 58, SKN-1 block inactive, SUMO1-SIM PPI inactive, CSN deneddyl val inactive, MMP2 cntr CSN inactive and Thrombin cntr 82.
O=S(=O)(c1ccccc1)N1CCN(C/C=C/c2ccccc2)CC1 was read as MT1-MMP act inh inactive, DNMT1 block inactive, CSN inh inactive, SKN-1 block inactive, Rpn11 block inactive and SUMO1-SIM PPI inactive.
Screening NS(=O)(=O)c1ccc(-c2ccc(/C=C3\SC(=S)N(C4CCS(=O)(=O)C4)C3=O)o2)cc1 (stereo not drawn) returned MT1-MMP act inh inactive, DNMT1 block inactive, CSN inh 70, SKN-1 block inactive, SUMO1-SIM PPI inactive, CSN deneddyl val 87, MMP2 cntr CSN -46 and Thrombin cntr inactive.
`CCCc1cc(=O)oc2cc(C)cc(OCC(=O)NCc3cccnc3)c12` gave MT1-MMP act inh inactive, DNMT1 block inactive, CSN inh inactive, SKN-1 block inactive, Rpn11 block inactive and SUMO1-SIM PPI inactive.
For CC(=O)C1=C(C)NC(SCC(=O)c2ccc(F)cc2)=C(C#N)C1c1ccco1 (stereo not drawn) the results were MT1-MMP act inh inactive, DNMT1 block inactive, CSN inh inactive, SKN-1 block inactive, Rpn11 block inactive and SUMO1-SIM PPI inactive.
`O=C(NNC(=O)c1cccs1)c1cccc(F)c1` gave MT1-MMP act inh inactive, DNMT1 block inactive, CSN inh inactive, SKN-1 block inactive, Rpn11 block inactive and SUMO1-SIM PPI inactive.
Screening CSc1nc(SCC(=O)O)c2sc3nc(-c4ccccc4)c4c(c3c2n1)CCC4 returned MT1-MMP act inh inactive, DNMT1 block 97, CSN inh 64, SKN-1 block inactive, Rpn11 block inactive, SUMO1-SIM PPI 101, CSN deneddyl val inactive, MMP2 cntr CSN 30 and Thrombin cntr inactive.
Screening COC(=O)CCCC[C@@H]1O[C@H](CCc2ccccc2)Cc2[nH]c(=S)[nH]c(=O)c21 returned MT1-MMP act inh inactive, CSN inh inactive, SKN-1 block inactive and SUMO1-SIM PPI inactive.
`O=C(/C=C\Nc1ccc2c(c1)OCO2)c1cccs1` gave MT1-MMP act inh inactive, DNMT1 block inactive, CSN inh inactive, SKN-1 block inactive, Rpn11 block inactive and SUMO1-SIM PPI inactive.
For COc1ccccc1-n1cc([C@@H]2C[C@H]3CN(c4ccccc4)C(=O)[C@]34CCCN24)cn1 the results were MT1-MMP act inh inactive, DNMT1 block inactive, CSN inh 54, SKN-1 block 40, SUMO1-SIM PPI inactive, CSN deneddyl val 69, MMP2 cntr CSN inactive and Thrombin cntr 37.
`Cc1cc(C)nc(NS(=O)(=O)c2ccc(NC(=O)C3COc4ccccc4O3)cc2)n1` (stereo not drawn) gave MT1-MMP act inh inactive, DNMT1 block inactive, CSN inh inactive, SKN-1 block inactive, Rpn11 block inactive and SUMO1-SIM PPI inactive.
For CCNC(=O)C1(C)CCN(C(=O)c2cc(OC)c(OC)c(OC)c2)C1 (stereo not drawn) the results were MT1-MMP act inh inactive, DNMT1 block inactive, CSN inh inactive, SKN-1 block inactive, Rpn11 block inactive and SUMO1-SIM PPI inactive.
`c1ccc(NN=C(c2ccccc2)c2cccs2)cc1` gave MT1-MMP act inh inactive, DNMT1 block inactive, CSN inh inactive, SKN-1 block inactive, Rpn11 block inactive and SUMO1-SIM PPI inactive.
Screening Brc1ccc(-c2nnc(-c3ccc4c(c3)OCO4)o2)o1 returned MT1-MMP act inh inactive, DNMT1 block inactive, CSN inh inactive, SKN-1 block inactive, Rpn11 block inactive and SUMO1-SIM PPI inactive.
`COc1cccc(/C=N/Nc2nnc(C)n2N)c1O` gave MT1-MMP act inh inactive, DNMT1 block inactive, CSN inh 54, SKN-1 block inactive, Rpn11 block inactive, SUMO1-SIM PPI inactive, CSN deneddyl val 107, MMP2 cntr CSN inactive and Thrombin cntr inactive.

Source: PubChem
